Experimental data from publication PMC3401279 (ACS Chemical Biology, 2012).
Entries after “also recorded” stand apart in the source; their conditions may differ.

How the values were obtained:
[1] = system: TAAR4; details: cited from earlier work
[2] = system: rodents; details: carnivore odor; cited from earlier work
[3] = system: TAAR5; details: cited from earlier work
[4] = target: T1, rTAAR7h (Rattus norvegicus, UniProt Q923Y4); test: cAMP-dependent CRE-SEAP reporter gene assay in transfected HEK293 cells, rTAAR7h; type: cell-based; details: ligand 10 μM
T1 sequence (Q923Y4 1-358): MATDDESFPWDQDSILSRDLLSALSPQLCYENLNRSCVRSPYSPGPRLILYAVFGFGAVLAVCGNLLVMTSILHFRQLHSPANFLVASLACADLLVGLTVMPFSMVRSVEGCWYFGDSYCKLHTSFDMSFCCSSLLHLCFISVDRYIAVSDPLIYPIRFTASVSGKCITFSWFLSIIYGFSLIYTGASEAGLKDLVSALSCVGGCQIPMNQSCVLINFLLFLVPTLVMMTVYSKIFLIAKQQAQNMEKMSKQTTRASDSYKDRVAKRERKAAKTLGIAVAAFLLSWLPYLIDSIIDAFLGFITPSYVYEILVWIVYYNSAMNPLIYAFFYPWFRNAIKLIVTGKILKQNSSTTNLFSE
Procedure, shortened: (§1)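 HEK293 cells were co-transfected with a TAAR plasmid and a cAMP-dependent secreted alkaline phosphatase reporter (CRE-SEAP). Receptors were expressed both unmodified and as fusions with an N-terminal bovine rhodopsin sequence (Rho tag) that aids surface expression. Transfected cells were incubated with test compound at 10 μM. Secreted phosphatase activity was quantified with a fluorescent substrate as the activation read-out. Triplicates ± s.d.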

[5] = system: mTAAR7e-YC (mTAAR7e S132Y, S133C); test: cellular reporter gene assay, mutant mTAAR7e-YC; type: cell-based, mouse; details: mutant versus mTAAR7e; for decreased affinity of mTAAR7e-YC: decrease
[6] = system: mTAAR7f-SS (mTAAR7f Y132S, C133S); test: cellular reporter gene assay, mutant mTAAR7f-SS; type: cell-based, mouse; details: mutant versus mTAAR7f, increase
[7] = target: T2, mTAAR7e (Mus musculus, UniProt Q5QD09); test: cAMP-dependent CRE-SEAP reporter gene assay in transfected HEK293 cells, mTAAR7e; type: cell-based; details: ligand 10 μM
T2 sequence (Q5QD09 1-358): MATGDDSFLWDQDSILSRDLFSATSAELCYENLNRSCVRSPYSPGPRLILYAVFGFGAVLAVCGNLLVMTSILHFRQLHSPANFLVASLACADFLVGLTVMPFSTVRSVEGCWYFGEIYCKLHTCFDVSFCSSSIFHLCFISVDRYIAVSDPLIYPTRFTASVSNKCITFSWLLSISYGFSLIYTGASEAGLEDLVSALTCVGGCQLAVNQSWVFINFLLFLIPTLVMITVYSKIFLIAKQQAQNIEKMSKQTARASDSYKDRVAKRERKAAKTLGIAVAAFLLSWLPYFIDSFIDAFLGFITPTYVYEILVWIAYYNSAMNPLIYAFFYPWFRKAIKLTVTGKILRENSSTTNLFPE
Procedure, shortened: as §1

[8] = target: T3, mTAAR7b (Mus musculus, UniProt Q5QD11); test: cAMP-dependent CRE-SEAP reporter gene assay in transfected HEK293 cells, mTAAR7b; type: cell-based; details: ligand 10 μM
T3 sequence (Q5QD11 1-358): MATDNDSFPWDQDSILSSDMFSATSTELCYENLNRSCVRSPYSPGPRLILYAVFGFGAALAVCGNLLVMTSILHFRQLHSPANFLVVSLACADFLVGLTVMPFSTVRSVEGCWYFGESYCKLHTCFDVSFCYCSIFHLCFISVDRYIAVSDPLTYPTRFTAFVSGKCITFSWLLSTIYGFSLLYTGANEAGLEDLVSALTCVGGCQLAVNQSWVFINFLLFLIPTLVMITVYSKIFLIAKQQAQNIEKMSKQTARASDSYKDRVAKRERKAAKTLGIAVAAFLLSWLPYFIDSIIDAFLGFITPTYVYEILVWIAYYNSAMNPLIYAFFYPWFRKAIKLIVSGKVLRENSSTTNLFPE
Procedure, shortened: as §1

[9] = target: T4, mTAAR7f (Mus musculus, UniProt Q5QD08); test: cAMP-dependent CRE-SEAP reporter gene assay in transfected HEK293 cells, mTAAR7f; type: cell-based; details: ligand 10 μM
T4 sequence (Q5QD08 1-358): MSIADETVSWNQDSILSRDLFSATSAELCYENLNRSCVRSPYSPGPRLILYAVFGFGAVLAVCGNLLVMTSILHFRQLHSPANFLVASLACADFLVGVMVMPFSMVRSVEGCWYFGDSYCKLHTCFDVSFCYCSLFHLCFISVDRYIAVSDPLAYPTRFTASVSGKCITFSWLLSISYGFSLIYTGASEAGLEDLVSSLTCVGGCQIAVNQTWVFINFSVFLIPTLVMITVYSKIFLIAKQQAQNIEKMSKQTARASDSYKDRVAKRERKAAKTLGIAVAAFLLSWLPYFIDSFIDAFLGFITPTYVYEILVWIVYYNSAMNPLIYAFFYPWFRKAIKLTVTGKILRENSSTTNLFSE
Procedure, shortened: as §1

[10] = target: T5, rTAAR7b (Rattus norvegicus, UniProt Q923X8); test: cAMP-dependent CRE-SEAP reporter gene assay in transfected HEK293 cells, rTAAR7b; type: cell-based; details: ligand 10 μM
T5 sequence (Q923X8 1-358): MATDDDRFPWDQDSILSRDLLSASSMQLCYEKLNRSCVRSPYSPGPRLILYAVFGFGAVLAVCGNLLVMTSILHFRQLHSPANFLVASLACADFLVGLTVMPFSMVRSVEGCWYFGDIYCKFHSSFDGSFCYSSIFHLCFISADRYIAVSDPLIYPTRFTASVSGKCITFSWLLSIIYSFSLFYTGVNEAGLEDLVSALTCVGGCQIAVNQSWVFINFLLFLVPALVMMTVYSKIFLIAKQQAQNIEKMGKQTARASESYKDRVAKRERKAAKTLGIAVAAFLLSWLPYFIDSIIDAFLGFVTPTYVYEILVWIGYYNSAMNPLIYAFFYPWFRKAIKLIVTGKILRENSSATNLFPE
Procedure, shortened: as §1

[11] = target: T6, rTAAR7d (Rattus norvegicus, UniProt Q923X5); test: cAMP-dependent CRE-SEAP reporter gene assay in transfected HEK293 cells, rTAAR7d; type: cell-based; details: ligand 10 μM
T6 sequence (Q923X5 1-358): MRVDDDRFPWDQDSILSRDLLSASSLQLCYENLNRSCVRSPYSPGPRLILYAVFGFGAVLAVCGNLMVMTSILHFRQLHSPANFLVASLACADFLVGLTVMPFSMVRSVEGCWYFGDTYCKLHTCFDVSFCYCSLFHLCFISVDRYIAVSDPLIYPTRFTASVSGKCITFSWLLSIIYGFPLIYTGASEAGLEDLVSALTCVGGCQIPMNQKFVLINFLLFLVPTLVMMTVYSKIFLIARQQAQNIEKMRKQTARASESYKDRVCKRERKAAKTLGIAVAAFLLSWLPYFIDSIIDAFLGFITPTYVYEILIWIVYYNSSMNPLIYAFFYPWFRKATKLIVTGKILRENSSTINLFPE
Procedure, shortened: as §1

NCCc1ccccc1 [ligand 3, 2-phenylethylamine]
TAAR4 agonist [1]: agonist
behavioral effect of odor on rodents [2]: repels rodents

CN(C)C [ligand 4, trimethylamine]
TAAR5 agonist [3]: agonist

CN(C)CCc1ccccc1 [ligand 6, N,N-dimethyl-2-phenylethylamine]
activation of rTAAR7h (reporter response) [4]: respond; also recorded: activated
decreased affinity of mTAAR7e-YC [5]: > 1,000 fold
increases in affinity of mTAAR7f-SS [6]: > 1,000 fold
activation of mTAAR7e (reporter response) [7]: respond; also recorded: activated

COc1ccc2[nH]cc(CCN(C)C)c2c1 [ligand 7, 5-methoxy-N,N-dimethyltryptamine]
decreased affinity of mTAAR7e-YC [5]: > 1,000 fold
increases in affinity of mTAAR7f-SS [6]: > 1,000 fold

CN(C)C1CCCCC1 [ligand 10, N,N-dimethylcyclohexylamine]
activation of mTAAR7b (reporter response) [8]: respond; also recorded: activated
activation of mTAAR7f (reporter response) [9]: respond; also recorded: activated
activation of rTAAR7b (reporter response) [10]: respond; also recorded: activated
enhanced affinity of mTAAR7e-YC ([5]; increase): > 1,000 fold
activation of rTAAR7d (reporter response) [11]: respond; also recorded: activated
